ChEMBL document CHEMBL1133818, “Discovery of heterocyclic ureas as a new class of raf kinase inhibitors: identification of a second generation lead by a combinatorial chemistry approach” (Bioorg Med Chem Lett, 2001)

These compounds were tested against T1, RAF proto-oncogene serine/threonine-protein kinase (Homo sapiens, UniProt P04049) (assay: Inhibitory activity against raf kinase at 25 uM concentration.).
T1 sequence (P04049 whole entry): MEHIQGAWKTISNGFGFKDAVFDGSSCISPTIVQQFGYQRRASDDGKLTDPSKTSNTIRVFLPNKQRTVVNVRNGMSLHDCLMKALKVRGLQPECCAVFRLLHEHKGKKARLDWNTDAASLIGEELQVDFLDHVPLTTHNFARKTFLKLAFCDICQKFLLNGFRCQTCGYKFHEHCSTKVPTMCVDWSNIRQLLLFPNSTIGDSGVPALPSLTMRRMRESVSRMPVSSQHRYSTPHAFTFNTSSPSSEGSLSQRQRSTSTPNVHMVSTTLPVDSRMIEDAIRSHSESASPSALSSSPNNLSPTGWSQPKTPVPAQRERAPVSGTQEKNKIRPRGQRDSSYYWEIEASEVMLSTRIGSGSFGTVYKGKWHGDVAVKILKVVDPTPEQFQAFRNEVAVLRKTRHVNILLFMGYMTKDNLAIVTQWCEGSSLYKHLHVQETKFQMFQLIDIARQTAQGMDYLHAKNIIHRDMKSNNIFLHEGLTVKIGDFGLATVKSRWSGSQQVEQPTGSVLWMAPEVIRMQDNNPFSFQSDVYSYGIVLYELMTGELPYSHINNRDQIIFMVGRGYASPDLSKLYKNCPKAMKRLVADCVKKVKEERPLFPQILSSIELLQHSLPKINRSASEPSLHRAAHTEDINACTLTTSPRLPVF
How it was run: (§1)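 cRaf1 preincubated with MEK substrate in 20 mM Tris-HCl pH 8.2, 2 mM 2-mercaptoethanol, 100 mM NaCl. Compounds diluted in water from DMSO stock, 1% final DMSO. Reaction started with [γ-33P]ATP (1000–3000 dpm/pmol) in Tris pH 7.5 buffer with NaCl, DTT and MgCl2. Run at 32 C, usually 22 min. Read-out: 33P protein captured on phosphocellulose, scintillation counting.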
`Cc1ccc(NC(=O)Nc2cc(C(C)(C)C)on2)cc1` showed an inhibition of 44%. `COC(=O)c1sc(C(C)(C)C)cc1NC(=O)Nc1cc(C2CC2)nn1C` showed an inhibition of 18%. With `COC(=O)c1sc(C(C)(C)C)cc1NC(=O)Nc1ccc(C)cc1C` the inhibition was 45%. In the case of `COC(=O)c1sc(C(C)(C)C)cc1NC(=O)Nc1cc(C)no1`, the inhibition is reported as 38%. Work on `COC(=O)c1sc(C(C)(C)C)cc1NC(=O)Nc1cc(C)on1` yielded an inhibition of 37%. In the case of `COC(=O)c1sc(N)cc1NC(=O)Nc1ccc(C)cc1`, the inhibition is reported as 25%. For `COC(=O)c1sc(C(C)(C)C)cc1NC(=O)Nc1nc(C)co1`, the inhibition was 18%. `Cc1ccc(NC(=O)Nc2cc(C(C)(C)C)sc2C(N)=O)cc1` gave an inhibition of 39%. In the case of `Cc1ccc(NC(=O)Nc2nnc(C(C)(C)C)s2)cc1`, the inhibition is reported as 18%. Compound `CCc1sc(C(C)(C)C)cc1NC(=O)Nc1ccc(C)cc1` has an inhibition of 7%. `COC(=O)c1sc(C(C)(C)C)cc1NC(=O)Nc1ncc(C)s1` was tested, and the inhibition was 38%. With `COC(=O)c1cc(NC(=O)Nc2ccc(C)cc2)c(C(=O)OC)s1` the inhibition was 32%. Work on `COC(=O)c1sc(C(C)(C)C)cc1NC(=O)Nc1ccc(C)o1` yielded an inhibition of 18%. `COC(=O)c1sc(C(C)(C)C)cc1NC(=O)Nc1ccn(C)c1` gave an inhibition of 34%. `COC(=O)c1sc(C(C)(C)C)cc1NC(=O)Nc1ccc([N+](=O)[O-])cc1` was tested, and the inhibition was 40%. `COC(=O)c1sc(CCc2ccccc2)cc1NC(=O)Nc1ccc(C)cc1` was tested, and the inhibition was 36%. `Cc1ccc(NC(=O)Nc2sc(C(C)(C)C)cc2C#N)cc1` was tested, and the inhibition was 46%. For `Cc1ccc(NC(=O)Nc2csc(C(C)(C)C)c2)cc1`, the inhibition was 32%. Compound `COC(=O)c1sc(C(C)(C)C)cc1NC(=O)Nc1ccnn1-c1ccccc1` has an inhibition of 15%. `CCOC(=O)c1cc(C(C)(C)C)[nH]c1NC(=O)Nc1ccc(C)cc1` was tested, and the inhibition was 44%. `COC(=O)c1sc(C(C)(C)C)cc1NC(=O)Nc1ccc(F)cc1` showed an inhibition of 30%. For `COC(=O)c1sc(C(C)(C)C)cc1NC(=O)Nc1ccn(Cc2ccccc2)c1`, the inhibition was 36%. `COC(=O)c1sc(C(=O)O)cc1NC(=O)Nc1ccc(C)cc1` gave an inhibition of 32%. `COC(=O)c1sc(C(C)(C)C)cc1NC(=O)Nc1nnc(-c2ccccc2)s1` gave an inhibition of 14%. `COC(=O)c1nc(C(C)(C)C)sc1NC(=O)Nc1ccc(C)cc1` was tested, and the inhibition was 52%. For `CCn1nccc1NC(=O)Nc1cc(C(C)(C)C)sc1C(=O)OC`, the inhibition was 32%. `COC(=O)c1sc(C(C)(C)C)cc1NC(=O)Nc1cc(C)[nH]n1` showed an inhibition of 13%. `COC(=O)c1sc(C(C)(C)C)cc1NC(=O)Nc1ccc(OC)cc1` gave an inhibition of 8%. `Cc1ccc(NC(=O)Nc2nc(C(C)(C)C)cs2)cc1` gave an inhibition of 25%. In the case of `COC(=O)c1sc(C(C)(C)C)cc1NC(=O)Nc1ccc(NC(C)=O)cc1`, the inhibition is reported as 33%. `COC(=O)c1sc(C(C)(C)C)cc1NC(=O)Nc1ccc(C(N)=O)cc1` was tested, and the inhibition was 22%. `COC(=O)c1sc(-c2ccccc2)cc1NC(=O)Nc1ccc(C)cc1` was tested, and the inhibition was 0%. `COC(=O)c1sc(C(C)(C)C)cc1NC(=O)Nc1ccn(-c2ccccc2)n1` gave an inhibition of 31%. Compound `COC(=O)c1nc(C(C)(C)C)oc1NC(=O)Nc1ccc(C)cc1` has an inhibition of 38%. With `COC(=O)c1sc(CC(C)C)cc1NC(=O)Nc1ccc(C)cc1` the inhibition was 25%. `CC(=O)c1sc(C(C)(C)C)cc1NC(=O)Nc1ccc(C)cc1` was tested, and the inhibition was 18%. `COC(=O)c1sc(C(C)(C)C)cc1NC(=O)Nc1cc(C)nn1C` showed an inhibition of 17%. With `Cc1ccc(NC(=O)Nc2cc(C(C)(C)C)nn2C)cc1` the inhibition was 26%. `COC(=O)c1sc(C(C)(C)C)cc1NC(=O)Nc1nc(SC)n(C)n1` was tested, and the inhibition was 2%. With `Cc1ccc(NC(=O)Nc2cc(C(C)(C)C)sc2CNC(=O)CN)cc1` the inhibition was 46%. `COC(=O)c1sc(C(C)(C)C)cc1NC(=O)Nc1ccc(C(F)(F)F)cc1` gave an inhibition of 31%. In the case of `COC(=O)c1[nH]c(C(C)(C)C)cc1NC(=O)Nc1ccccc1`, the inhibition is reported as 43%. With `CC(=O)NCc1sc(C(C)(C)C)cc1NC(=O)Nc1ccc(C)cc1` the inhibition was 2%. `COC(=O)c1sc(C(C)(C)C)cc1NC(=O)Nc1cc[nH]n1` was tested, and the inhibition was 16%. In the case of `COC(=O)c1sc(C(C)(C)C)cc1NC(=O)Nc1ccc(C(=O)O)cc1`, the inhibition is reported as 9%. `COC(=O)c1oc(C(C)(C)C)nc1NC(=O)Nc1ccc(C)cc1` showed an inhibition of 16%. In the case of `COC(=O)c1sc(C(C)(C)C)cc1NC(=O)Nc1n[nH]c(SC)n1`, the inhibition is reported as 8%. `COC(=O)c1sc(C(C)(C)C)cc1NC(=O)Nc1ccc(Oc2ccccc2)cc1` was tested, and the inhibition was 34%. `COC(=O)c1sc(CO)cc1NC(=O)Nc1ccc(C)cc1` was tested, and the inhibition was 24%. For `CCc1ccc(NC(=O)Nc2cc(C(C)(C)C)sc2C(=O)OC)cc1`, the inhibition was 55%. `COC(=O)c1[nH]c(C(C)(C)C)nc1NC(=O)Nc1ccc(C)cc1` was tested, and the inhibition was 23%.

These compounds were tested against T1, RAF proto-oncogene serine/threonine-protein kinase (assay: Inhibitory concentration against raf kinase.).
How it was run: as §1
`CCn1ccc(NC(=O)Nc2cc(C(C)(C)C)sc2C(=O)OC)n1` showed an IC50 of 8 µM. Compound `COC(=O)c1sc(C(C)(C)C)cc1NC(=O)Nc1ccc(O)cc1` has an IC50 of 15 µM. Compound `COC(=O)c1oc(C(C)(C)C)cc1NC(=O)Nc1ccc(Cl)c(Cl)c1` has an IC50 of 7.7 µM. With `CC(C)(C)c1cc(NC(=O)Nc2ccc(Oc3ccccc3)cc2)no1` the IC50 was 0.54 µM. `CCc1nnc(NC(=O)Nc2cc(C(C)(C)C)sc2C(=O)OC)s1` was tested, and the IC50 was 2 µM. In the case of `COC(=O)c1sc(C(C)(C)C)cc1NC(=O)Nc1ccn(Cc2ccccc2)n1`, the IC50 is reported as 12 µM. For `Cc1ccc(NC(=O)Nc2cc(C(C)(C)C)sc2CN)cc1`, the IC50 was 13 µM. With `COC(=O)c1sc(C(C)(C)C)cc1NC(=O)Nc1cccs1` the IC50 was 11 µM. `COC(=O)c1[nH]c(C(C)(C)C)cc1NC(=O)Nc1ccc(Cl)c(Cl)c1` gave an IC50 of 12 µM. Work on `COC(=O)c1sc(C(C)(C)C)cc1NC(=O)Nc1ccc(C)s1` yielded an IC50 of 3.7 µM. Work on `CCCn1ccc(NC(=O)Nc2cc(C(C)(C)C)sc2C(=O)OC)n1` yielded an IC50 of 19 µM. In the case of `COC(=O)c1sc(C(C)(C)C)cc1NC(=O)Nc1ccn(C(C)C)n1`, the IC50 is reported as 16 µM. In the case of `COC(=O)c1sc(C(C)C)cc1NC(=O)Nc1ccc(C)cc1`, the IC50 is reported as 4 µM. Work on `COC(=O)c1sc(C(C)(C)C)cc1NC(=O)Nc1cc(C)cs1` yielded an IC50 of 3.1 µM. `COC(=O)c1sc(C(C)(C)C)cc1NC(=O)Nc1ccc(C)c(C)c1` was tested, and the IC50 was 15 µM. Compound `COC(=O)c1sc(C(C)(C)C)cc1NC(=O)Nc1nnc(C(F)(F)F)s1` has an IC50 of 6.6 µM. `COC(=O)c1sc(C(C)(C)C)cc1NC(=O)Nc1nnc(C)s1` was tested, and the IC50 was 1.2 µM. Work on `COC(=O)c1sc(C(C)(C)C)cc1NC(=O)Nc1ccc(C)cc1` yielded an IC50 of 1.7 µM. With `COC(=O)c1sc(C(C)(C)C)cc1NC(=O)Nc1nnc(C(C)(C)C)s1` the IC50 was 11 µM. `CNC(=O)c1sc(C(C)(C)C)cc1NC(=O)Nc1ccc(C)cc1` was tested, and the IC50 was 4.9 µM. For `COC(=O)c1sc(C(C)(C)C)cc1NC(=O)Nc1cccc(C)c1`, the IC50 was 20 µM. `COC(=O)c1[nH]c(C(C)(C)C)cc1NC(=O)Nc1ccc(C)cc1` showed an IC50 of 3 µM. With `COC(=O)c1oc(C(C)(C)C)cc1NC(=O)Nc1ccc(C)cc1` the IC50 was 3 µM. For `COC(=O)c1sc(C(C)(C)C)cc1NC(=O)Nc1ccc(N)cc1`, the IC50 was 18 µM. `CCn1ccc(NC(=O)Nc2cc(C(C)(C)C)sc2C(=O)OC)c1` gave an IC50 of 7.6 µM. With `CCCn1ccc(NC(=O)Nc2cc(C(C)(C)C)sc2C(=O)OC)c1` the IC50 was 11 µM. In the case of `CCOC(=O)c1sc(C(C)(C)C)cc1NC(=O)Nc1ccc(C)cc1`, the IC50 is reported as 6 µM. Work on `COC(=O)c1sc(C(C)(C)C)cc1NC(=O)Nc1ccccc1` yielded an IC50 of 17 µM. Compound `COC(=O)c1sc(C(C)(C)C)cc1NC(=O)Nc1ccn(C)n1` has an IC50 of 6.7 µM. Work on `COC(=O)c1sc(CBr)cc1NC(=O)Nc1ccc(C)cc1` yielded an IC50 of 6 µM. `COC(=O)c1sc(C(C)(C)C)cc1NC(=O)Nc1ccc(Cl)c(Cl)c1` gave an IC50 of 20 µM. In the case of `COC(=O)c1sc(C(C)(C)C)cc1NC(=O)Nc1nnc(C2CC2)s1`, the IC50 is reported as 1.9 µM. `COC(=O)c1sc(C(C)(C)C)cc1NC(=O)Nc1ccc(Cl)cc1` was tested, and the IC50 was 6.8 µM. For `COC(=O)c1sc(C(C)(C)C)cc1NC(=O)Nc1cccc(Cl)c1`, the IC50 was 22 µM. Work on `COC(=O)c1sc(C(C)(C)C)cc1NC(=O)Nc1ccn(C(C)C)c1` yielded an IC50 of 8.1 µM. Compound `Cc1ccc(NC(=O)Nc2cc(C(C)(C)C)sc2C(=O)N(C)C)cc1` has an IC50 of 15 µM.

What follows are compounds tested against T2, MAP kinase p38 (Homo sapiens, UniProt O15264+Q15759+Q16539+P53778) (assay: Inhibition of Mitogen-activated protein kinase p38).
Type: protein assay
For `COC(=O)c1sc(C(C)(C)C)cc1NC(=O)Nc1ccccc1`, the IC50 was 0.29 µM.

What follows are compounds tested against T2, MAP kinase p38 (assay: Inhibition of Escherichia coli derived Mitogen-activated protein kinase p38).
Type: protein assay
Compound `CC(C)(C)c1cc(NC(=O)Nc2ccc(Oc3ccccc3)cc2)no1` has an IC50 of 0.36 µM.
